We go through 15 compounds from ChEMBL document CHEMBL3108701, “Isolation of arginase inhibitors from the bioactivity-guided fractionation of Byrsonima coccolobifolia leaves and stems” (J Nat Prod, 2014).

Each structure is given as a SMILES string.

In experiment [1] the target is T1, Arginase (Leishmania amazonensis, UniProt O96394). Kind of experiment: Inhibition of Leishmania amazonensis recombinant arginase expressed in Escherichia coli Rosetta (DE3) pLysS using L-arginine as substrate incubated for 10 mins prior to substrate addition measured after 10 mins by colorimetry.
In experiment [2] the target is Arginase (Leishmania amazonensis) (UniProt O96394). Kind of experiment: Noncompetitive inhibition of Leishmania amazonensis recombinant arginase expressed in Escherichia coli Rosetta (DE3) pLysS using L-arginine as substrate assessed as enzyme-substrate-inhibitor complex by Dixon reciprocal plot analysis. In short, it runs like this:
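Purified recombinant L. amazonensis arginase in 50 mM CHES pH 9.6, 37 °C, with urea read at 600 nm by urease-coupled colorimetry. Three inhibitor concentrations plus an uninhibited control were tested against L-arginine at 6.25–72.0 mM. Inhibition type, Ki and Kis were taken from double-reciprocal plots.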

For experiment [3], the target named is T1, Arginase. The experiment in a line: Noncompetitive inhibition of Leishmania amazonensis recombinant arginase expressed in Escherichia coli Rosetta (DE3) pLysS using L-arginine as substrate by Dixon reciprocal plot analysis. In a few lines:
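His-tagged enzyme purified by Ni-NTA then DEAE anion exchange. Urea production from L-arginine measured in 50 mM CHES pH 9.6 at 37 °C. Enzyme was preincubated 10 min with inhibitor at three concentrations plus a no-inhibitor control. Substrate was then added at 6.25–72.0 mM and reacted for 10 min. Urea read by urease/salicylate–hypochlorite colorimetry at 600 nm, in duplicate. Inhibition type and Ki taken from reciprocal plots.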

The term IC50 denotes the concentration that gives 50% inhibition. On to `CC(=O)Oc1cc(OC(C)=O)c2c(=O)c(OC(C)=O)c(-c3ccc(OC(C)=O)c(OC(C)=O)c3)oc2c1`, for which the IC50 in experiment [1] was 121 µM. For `COc1ccc(-c2oc3cc(O)cc(O)c3c(=O)c2O[C@@H]2O[C@@H](C)[C@H](O)[C@@H](O)[C@H]2O)cc1O`, the IC50 in experiment [1] was 88.1 µM.

In the case of `COc1c(O)cc(-c2oc3cc(O)cc(O)c3c(=O)c2O[C@@H]2O[C@@H](C)[C@H](O)[C@@H](O)[C@H]2O)cc1O`, the IC50 in experiment [1] worked out at 224 µM. One may read the Ki as the dissociation constant of the complex between target and ligand, obtained from inhibition or displacement. On to `C[C@H]1O[C@H](Oc2c(-c3cc(O)c(O)c(O)c3)oc3cc(O)cc(O)c3c2=O)[C@@H](O)[C@@H](O)[C@@H]1O`, for which the IC50 in experiment [1] was found to be 2.4 µM. Also, the Kis in experiment [2] is 1.9 µM. In experiment [3], the Ki is 3.8 µM. Consider `COc1cc(-c2oc3cc(OC)c(OC)c(OC)c3c(=O)c2OC)cc(OC)c1OC`, for which the IC50 in experiment [1] is 128 µM.

For `C[C@@H]1O[C@@H](O[C@@H]2Cc3c(O)cc(O)cc3O[C@H]2c2ccc(O)c(O)c2)[C@H](O)[C@H](O)[C@H]1O`, the IC50 in experiment [1] was found to be 35.1 µM. With `Oc1cc(O)c2c(c1)O[C@H](c1ccc(O)c(O)c1)[C@H](O)C2` [(-)-EPICATECHIN], the IC50 in experiment [1] is 1.6 µM. Further, the Ki in experiment [3] amounted to 0.2 µM.

With `Oc1cc(O)c2c(c1)O[C@H](c1ccc(O)c(O)c1)[C@@H](O)C2` [CIANIDANOL], the IC50 in experiment [1] was determined as 1.7 µM. In addition, the Ki in experiment [3] was determined as 0.6 µM. Consider `O=c1c(O[C@@H]2O[C@H](CO)[C@@H](O)[C@H](O)[C@H]2O)c(-c2ccc(O)c(O)c2)oc2cc(O)cc(O)c12` [ISOQUERCETIN], for which the IC50 in experiment [1] was found to be 2 µM. Moreover, in experiment [2], the Kis is 6.9 µM. With `O=c1c(O)c(-c2ccc(O)cc2)oc2cc(O)cc(O)c12` [KAEMPFEROL], in experiment [1], the half-maximal inhibitory concentration (IC50) worked out at 55 µM. In the case of `O=c1c(O)c(-c2cc(O)c(O)c(O)c2)oc2cc(O)cc(O)c12` [MYRICETIN], the IC50 in experiment [1] was 2.1 µM. In addition, in experiment [3], the Ki was found to be 1.2 µM. For the compound `O=c1c(O)c(-c2ccc(O)c(O)c2)oc2cc(O)cc(O)c12` [QUERCETIN], the IC50 in experiment [1] is 4 µM.

For the compound `C[C@@H]1O[C@@H](Oc2c(-c3ccc(O)c(O)c3)oc3cc(O)cc(O)c3c2=O)[C@H](O)[C@H](O)[C@H]1O` [QUERCITRIN], the IC50 in experiment [1] was found to be 12.2 µM. Also, the Kis in experiment [2] came out at 7.2 µM. For the same compound, the Ki in experiment [3] was 7.9 µM. As for `COc1cc([C@H]2OC[C@H]3[C@@H]2CO[C@@H]3c2cc(OC)c(O)c(OC)c2)cc(OC)c1O` [SYRINGARESINOL], the IC50 in experiment [1] stood at 13.7 µM. Regarding `COC1=Cc2c(cc(OC)c3cc(C)c(OC)cc23)C(C)(C)C1=O` [TRIGONOSTEMONE], the IC50 in experiment [1] is 16.6 µM.
